Published values pooled from the literature.
Compare with care: the assays were run in different laboratories.
Cell line: MDA-MB-231
Read-out: cell growth or viability

SMILES | technique | time | IC50
CN1CCc2c(c3ccccc3n2Cc2ccc(C(=O)NO)cc2)C1 | CCK-8 | 48 h | 24.7 µM
Cc1ccc(S(=O)(=O)n2cc(/C=N/NC(=O)c3ccc([N+](=O)[O-])cc3)c3ccccc32)cc1 | MTT | 48 h | 38.6 µM
COc1ccccc1/C=N/N=C1\C(=O)Nc2ccccc21 | MTT | 48 h | 26.3 µg/mL
C[C@H]1[C@H](C)CC[C@]2(C)CC[C@]3(C)C(=CC(=O)[C@@H]4[C@@]5(C)CC[C@@H](O)[C@](C)(C(=O)NCc6cn(-c7ccc(Cl)cc7)nn6)[C@@H]5CC[C@]43C)[C@H]12 | MTT | 24 h | 106 µM
Cc1ccc(S(=O)(=O)n2cc(/C=N/NC(=O)c3ccc(Br)cc3)c3ccccc32)cc1 | MTT | 48 h | 22.4 µM
COc1cccc(NC(=O)Nc2ccc(Oc3nc4ccccc4n4cnnc34)cc2)c1 | MTT | 24 h | 21.7 µM
Cc1ccc(S(=O)(=O)n2cc(/C=N/NC(=O)Cc3ccccc3C(F)(F)F)c3ccccc32)cc1 | MTT | 48 h | 20.1 µM
COc1cc([C@@H]2c3cc4c(cc3[C@@H](O[C@@H]3O[C@@H]5CO[C@@H](C)O[C@H]5[C@H](O)[C@H]3O)[C@H]3COC(=O)[C@H]23)OCO4)cc(OC)c1O | SRB | 72 h | 3.3 µM
O=c1[nH]cc(F)c(=O)[nH]1 | MTT | 48 h | 12.2 µM
C[C@H]1[C@H](C)CC[C@]2(C)CC[C@]3(C)C(=CC(=O)[C@@H]4[C@@]5(C)CC[C@@H](O)[C@](C)(C(=O)NCc6cn(-c7cccc(C(F)(F)F)c7)nn6)[C@@H]5CC[C@]43C)[C@H]12 | MTT | 24 h | 70.4 µM
CC(C)[C@@H]1NC(=O)/C(=C/c2cnc[nH]2)NC1=O | SRB | – | > 15 µM
Cc1cc(NS(=O)(=O)c2ccc(NC(=O)/C(C#N)=C/c3ccncc3)cc2)no1 | MTT | 48 h | 116 µM
O=C(Nc1ccc(Oc2nc3ccccc3n3cnnc23)cc1)Nc1cccc(Cl)c1 | MTT | 24 h | 33.6 µM
Cc1ccc(S(=O)(=O)n2cc(/C=N/NC(=O)c3cc4ccccc4cc3O)c3ccccc32)cc1 | MTT | 48 h | 16.4 µM
Cc1cc(NS(=O)(=O)c2ccc(NC(=O)/C(C#N)=C/c3ccc(N4CCCCC4)cc3)cc2)no1 | MTT | 48 h | 20 µM
O=C1Nc2ccccc2/C1=N/N=C/c1cccc([N+](=O)[O-])c1 | MTT | 48 h | 21.1 µg/mL
COc1ccccc1-n1cc(CNC(=O)[C@@]2(C)[C@H](O)CC[C@@]3(C)[C@H]2CC[C@]2(C)[C@@H]3C(=O)C[C@@H]3[C@@H]4[C@@H](C)[C@H](C)CC[C@]4(C)CC[C@]32C)nn1 | MTT | 24 h | 71.2 µM
COc1cccc2c1C(=O)c1c(O)c3c(c(O)c1C2=O)C[C@@](O)(C(=O)CO)C[C@@H]3O[C@H]1C[C@H](N)[C@H](O)[C@H](C)O1 | MTT | 48 h | 0.2 µM
CC(C)[C@@H]1NC(=O)[C@H](Cc2c[nH]cn2)NC1=O | SRB | – | > 15 µM

SMILES | technique | time | IC50
CC(C)(C)c1cnc(CSc2cnc(NC(=O)C3CCN(C(=O)CCCCCCCN4Cc5cc6c(cc5C4)C(=O)N(C4CCC(=O)NC4=O)C6=O)CC3)s2)o1 (stereo not shown) | MTT | – | 0.0796 µM
C[C@H]1[C@H](C)CC[C@]2(C(=O)O)CC[C@]3(C)C(=CC[C@@H]4[C@@]5(C)CC[C@H](O)C(C)(C)[C@@H]5CC[C@]43C)[C@H]12 | MTT | 24 h | 15 µM
C[C@H]1[C@H](C)CC[C@]2(C)CC[C@]3(C)C(=CC(=O)[C@@H]4[C@@]5(C)CC[C@@H](O)[C@](C)(C(=O)NCc6cn(-c7cccc(Br)c7)nn6)[C@@H]5CC[C@]43C)[C@H]12 | MTT | 24 h | 61.5 µM
CO[C@H]1[C@H](O[C@H]([C@H]2O[C@@H](n3ccc(=O)[nH]c3=O)[C@H](O)[C@@H]2O)[C@H](NCCCNC(=O)[C@@H](NC(=O)[C@@H](NC(=O)N[C@H](C(=O)O)C(C)C)[C@@H]2CCN=C(N)N2)[C@@H](O)C(C)C)C(=O)O)O[C@H](CN)[C@H]1O | WST-1 | – | > 35 µM
CCCNC(=S)N/N=C/c1cccc2cc3ccccc3nc12 | MTT | 48 h | > 50 µM
Cc1ccc(S(=O)(=O)n2cc(/C=N/NC(=O)c3cccnc3)c3ccccc32)cc1 | MTT | 48 h | 18.1 µM
Fc1ccc(NC(=S)N/N=C/c2cccc3cc4ccccc4nc23)cc1 | MTT | 48 h | > 50 µM
COc1cccc2c1C(=O)c1c(O)c3c(c(O)c1C2=O)C[C@@](O)(C(=O)CO)C[C@@H]3O[C@H]1C[C@H](N)[C@H](O)[C@H](C)O1 | SRB | – | 0.18 µM
COc1cccc2c1C(=O)c1c(O)c3c(c(O)c1C2=O)C[C@@](O)(C(=O)CO)C[C@@H]3O[C@H]1C[C@H](N)[C@H](O)[C@H](C)O1 | MTT | 24 h | 7.19 µg/mL
Cc1ccc(S(=O)(=O)n2cc(/C=N/NC(=O)c3ccccc3C)c3ccccc32)cc1 | MTT | 48 h | 27.2 µM
COc1cccc(NC(=S)N/N=C/c2cccc3cc4ccccc4nc23)c1 | MTT | 48 h | > 50 µM
Cc1ccc(S(=O)(=O)n2cc(/C=N/NC(=O)c3ccccc3Br)c3ccccc32)cc1 | MTT | 48 h | 29.4 µM
O=[N+]([O-])c1ccc(NC(=S)N/N=C/c2cccc3cc4ccccc4nc23)cc1 | MTT | 48 h | > 50 µM
Cc1ccc(S(=O)(=O)n2cc(/C=N/NC(=O)c3ccc(C)c(F)c3)c3ccccc32)cc1 | MTT | 48 h | 21.3 µM
C[C@H]1[C@H](C)CC[C@]2(C)CC[C@]3(C)C(=CC(=O)[C@@H]4[C@@]5(C)CC[C@@H](O)[C@](C)(C(=O)NCc6cn(-c7ccc(Br)cc7)nn6)[C@@H]5CC[C@]43C)[C@H]12 | MTT | 24 h | 72.5 µM
Nc1nc2cc(CC[C@H]3C[C@@H](n4ccc5c(N)ncnc54)[C@H](O)[C@@H]3O)ccc2cc1Br | CCK-8 | 72 h | > 100 µM
Nc1ccn([C@@H]2O[C@H](CO)[C@@H](O)C2(F)F)c(=O)n1 | MTT | 48 h | 4.07 µg/mL
CC(=O)O[C@@]12CO[C@@H]1C[C@H](O)[C@@]1(C)C(=O)[C@H](O)C3=C(C)[C@@H](OC(=O)[C@H](O)[C@@H](NC(=O)OC(C)(C)C)c4ccccc4)C[C@@](O)([C@@H](OC(=O)c4ccccc4)[C@H]21)C3(C)C | MTT | 24 h | > 50 µg/mL
